Active and inactive are the calls of the source. The calls are words filed in the database; no cut-off is given here.
Tests used:
[1] = target: T1, Toll-like receptor 9 (Homo sapiens) (UniProt Q9NR96); assay: Induction of TLR9-mediated human B cell proliferation assessed as [3H]thymidine uptake at 2 to 10 ug/ml after 56 hrs by scintillation counting; assay type: cell-based
T1 sequence (whole entry): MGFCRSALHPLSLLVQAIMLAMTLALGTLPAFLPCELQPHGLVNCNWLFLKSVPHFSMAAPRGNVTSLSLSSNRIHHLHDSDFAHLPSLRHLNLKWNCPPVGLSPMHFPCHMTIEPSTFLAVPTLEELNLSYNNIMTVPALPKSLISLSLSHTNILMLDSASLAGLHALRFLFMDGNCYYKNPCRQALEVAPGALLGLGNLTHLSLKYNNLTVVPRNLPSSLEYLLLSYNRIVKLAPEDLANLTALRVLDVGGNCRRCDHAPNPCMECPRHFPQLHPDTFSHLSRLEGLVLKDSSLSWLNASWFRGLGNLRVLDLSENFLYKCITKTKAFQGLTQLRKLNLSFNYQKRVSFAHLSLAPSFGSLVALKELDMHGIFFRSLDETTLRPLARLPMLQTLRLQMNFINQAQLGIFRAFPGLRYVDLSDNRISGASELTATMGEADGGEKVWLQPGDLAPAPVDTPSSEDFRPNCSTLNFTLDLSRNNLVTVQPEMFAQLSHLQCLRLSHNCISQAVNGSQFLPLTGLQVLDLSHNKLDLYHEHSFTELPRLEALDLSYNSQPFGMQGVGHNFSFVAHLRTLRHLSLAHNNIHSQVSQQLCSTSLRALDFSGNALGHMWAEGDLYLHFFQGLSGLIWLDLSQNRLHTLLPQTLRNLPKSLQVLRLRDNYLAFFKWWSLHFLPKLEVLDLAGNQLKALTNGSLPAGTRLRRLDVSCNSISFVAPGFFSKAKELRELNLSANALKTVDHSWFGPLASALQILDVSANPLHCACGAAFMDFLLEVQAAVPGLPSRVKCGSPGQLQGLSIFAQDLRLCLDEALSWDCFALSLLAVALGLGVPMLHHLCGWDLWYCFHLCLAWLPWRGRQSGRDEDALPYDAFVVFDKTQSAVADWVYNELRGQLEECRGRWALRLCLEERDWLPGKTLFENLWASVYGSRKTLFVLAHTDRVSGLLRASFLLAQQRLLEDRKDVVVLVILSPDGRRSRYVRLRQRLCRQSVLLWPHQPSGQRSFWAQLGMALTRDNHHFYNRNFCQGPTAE
Summary of the method: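 B cells were purified from human PBMCs (healthy volunteers), about 1 × 10⁵ cells, and stimulated with various agonist concentrations for 56 h. Cells were then pulsed with 0.75 μCi [³H]-thymidine and harvested 16 h later. Incorporation was counted by scintillation and reported as cpm.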

[2] = target: T1, Toll-like receptor 9 (Homo sapiens); assay: Induction of TLR9-mediated immune stimulation in human PBMC assessed as IL2R production at 2 ug/ml after 24 hrs by luminex multiplex assay (RVb = 0.02 +/- 0.01 ng/ml)
[3] = target: T2, Toll-like receptor 9 (Mus musculus) (UniProt Q9EQU3); assay: Activation of mouse TLR9 expressed in HEK293 cells assessed as induction of NF-kappaB activity at 1 to 10 ug/ml after 18 hrs by SEAP assay; assay type: cell-based
T2 sequence (whole entry): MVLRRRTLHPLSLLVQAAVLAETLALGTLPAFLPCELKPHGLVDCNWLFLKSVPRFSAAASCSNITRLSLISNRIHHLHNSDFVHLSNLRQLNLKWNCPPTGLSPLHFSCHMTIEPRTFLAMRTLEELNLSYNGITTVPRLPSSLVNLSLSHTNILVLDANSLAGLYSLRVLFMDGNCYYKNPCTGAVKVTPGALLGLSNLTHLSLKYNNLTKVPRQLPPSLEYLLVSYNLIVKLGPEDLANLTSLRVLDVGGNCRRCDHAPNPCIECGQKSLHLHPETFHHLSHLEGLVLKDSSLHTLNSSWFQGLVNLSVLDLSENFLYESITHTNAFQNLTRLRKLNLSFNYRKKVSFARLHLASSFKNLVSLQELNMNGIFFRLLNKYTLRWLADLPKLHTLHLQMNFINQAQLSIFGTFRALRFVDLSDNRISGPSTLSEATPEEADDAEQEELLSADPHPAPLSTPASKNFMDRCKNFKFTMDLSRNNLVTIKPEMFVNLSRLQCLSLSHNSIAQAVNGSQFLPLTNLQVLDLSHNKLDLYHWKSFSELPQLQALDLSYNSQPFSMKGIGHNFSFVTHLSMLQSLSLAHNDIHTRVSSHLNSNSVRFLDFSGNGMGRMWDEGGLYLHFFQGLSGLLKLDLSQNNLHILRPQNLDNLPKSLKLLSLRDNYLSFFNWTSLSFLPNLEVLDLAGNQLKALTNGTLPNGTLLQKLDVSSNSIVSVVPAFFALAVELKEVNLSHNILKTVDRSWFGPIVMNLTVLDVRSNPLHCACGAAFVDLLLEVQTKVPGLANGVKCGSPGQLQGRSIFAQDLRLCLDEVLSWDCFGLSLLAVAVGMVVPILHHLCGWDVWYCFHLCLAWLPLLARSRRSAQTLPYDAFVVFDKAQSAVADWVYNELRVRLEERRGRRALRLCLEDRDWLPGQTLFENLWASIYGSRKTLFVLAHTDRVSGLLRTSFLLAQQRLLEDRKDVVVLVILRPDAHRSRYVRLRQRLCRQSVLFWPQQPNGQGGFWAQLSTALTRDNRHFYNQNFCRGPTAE
Summary of the method: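 HEK293 cells stably expressing mouse TLR9 were grown in DMEM with 10% heat-inactivated FBS. At 80% confluence they were transiently transfected with a SEAP reporter plasmid (100 ng/well, lipofectamine) for 6 h. Medium was then replaced and agonists were added for 18 h. Supernatant SEAP was read with QuantiBlue substrate at 620-645 nm. Results are expressed as fold NF-κB activity over PBS control.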

Mus musculus = assay: Immunostimulatory activity in C57BL/6 mouse assessed as increase in serum IL12 level at 1 mg/kg, sc after 2 hrs by ELISA; assay type: functional, organism-based; design: dose 1 mg/kg
Summary of the method: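 Female C57BL/6 mice (n=3) received a single subcutaneous agonist dose of 1 mg/kg. Blood was taken by retro-orbital bleeding 2 h later, and serum IL-12 was measured by sandwich ELISA. Values are the mean of three mice ± SD.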

Activity [1]: Active
Activity [2]: 0.06 ng/mL
Activity [3]: Active
Compound: Cc1cn([C@H]2C[C@H](OCC(O)COP(=O)(S)O[C@H]3C[C@H](n4cc(C)c(=O)[nH]c4=O)O[C@@H]3COP(=O)(S)O[C@H]3[C@@H](O)[C@H](n4ccc(N)nc4=O)O[C@@H]3COP(=O)(S)O[C@H]3[C@@H](O)[C@H](n4cnc5c(N)ncnc54)O[C@@H]3COP(=O)(S)O[C@H]3[C@@H](O)[C@H](n4cnc5c(N)ncnc54)O[C@@H]3COP(=O)(S)O[C@H]3[C@@H](O)[C@H](n4ccc(N)nc4=O)O[C@@H]3COP(=O)(S)O[C@H]3[C@@H](O)[C@H](n4ccc(N)nc4=O)O[C@@H]3COP(=O)(S)O[C@H]3[C@@H](O)[C@H](n4cnc5c(N)ncnc54)O[C@@H]3COP(=O)(S)O[C@H]3[C@@H](O)[C@H](n4ccc(N)nc4=O)O[C@@H]3COP(=O)(S)O[C@H]3[C@@H](O)[C@H](n4cnc5c(N)ncnc54)O[C@@H]3COP(=O)(S)O[C@H]3[C@@H](O)[C@H](n4ccc(N)nc4=O)O[C@@H]3COP(=O)(S)O[C@H]3[C@@H](O)[C@H](n4cnc5c(N)ncnc54)O[C@@H]3CO)[C@@H](COP(=O)(S)O[C@H]3[C@@H](O)[C@H](n4ccc(N)nc4=O)O[C@@H]3COP(=O)(S)O[C@H]3[C@@H](O)[C@H](n4cnc5c(N)ncnc54)O[C@@H]3COP(=O)(S)O[C@H]3[C@@H](O)[C@H](n4cnc5c(N)ncnc54)O[C@@H]3COP(=O)(S)O[C@H]3[C@@H](O)[C@H](n4ccc(N)nc4=O)O[C@@H]3COP(=O)(S)O[C@H]3[C@@H](O)[C@H](n4ccc(N)nc4=O)O[C@@H]3COP(=O)(S)O[C@H]3[C@@H](O)[C@H](n4cnc5c(N)ncnc54)O[C@@H]3COP(=O)(S)O[C@H]3[C@@H](O)[C@H](n4ccc(N)nc4=O)O[C@@H]3COP(=O)(S)O[C@H]3[C@@H](O)[C@H](n4cnc5c(N)ncnc54)O[C@@H]3COP(=O)(S)O[C@H]3[C@@H](O)[C@H](n4ccc(N)nc4=O)O[C@@H]3COP(=O)(S)O[C@H]3[C@@H](O)[C@H](n4cnc5c(N)ncnc54)O[C@@H]3CO)O2)c(=O)[nH]c1=O (some centres undefined)
Activity (Mus musculus): Active
